MT stabilize HCS: microtubule stabilizers in HeLa cells; HeLa tubulin immunostaining HCS, 24 h; share of cells brighter than vehicle mean+2SD; % tubulin-high responders, % at 10 µM; 200,000 tested, 0.83% active; AID 2205;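 active = plate Z-score above 3 for both tubulin-high and condensed-nucleus cell shares, with cell loss under 80%, at 10 µM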;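 also: anti alpha tubulin signal scored within the nucleus-defined area of each cell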
b-catenin transl: beta-catenin nuclear translocation modulation; 190,000 tested, 0.3% active; HeLa beta-catenin nuclear translocation, immunofluorescence imaging; AID 1665; nuclear translocation activity, % at 5 µM;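 active = nuclear translocation activity above 50% at 5 µM, with a well cell count of 50 or more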;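 also: per-cell ratio of nuclear to cytoplasmic median beta-catenin stain intensity; plate controls were DMSO negative control for no effect and GSK-3 inhibitor IX positive control for full effect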
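Test system: human HeLa cells, endogenous beta-catenin. Times: 24 h compound exposure, 37°C. Measured by: beta-catenin immunofluorescence imaging with DAPI.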
Hsp70 act: transcriptional activators of Hsp70; HeLa Hsp70 promoter luciferase reporter, luminescence; scaled: vehicle 0, proteasome-inhibitor control 100%; activation, % at 10 µM; 200,000 tested, 0.04% active; AID 1203;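 active = activation above the mean across all tested compounds plus 3 SD, cutoff set per campaign, cut at about 5.5% in these data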;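 also: 100% = MG132 at 30 µM as the positive control and 0% = DMSO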
TLR4-MyD88 BLA: blocks binding of human TLR4 to MyD88. 200,000 tested, 0.18% active. inhibition, % at 8.4 µM. HeLa CL3-4 TLR4/MyD88 BLA complementation, FRET ratio. AID 861; in the data active = inhibition above about 25%;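 also: 0% = vehicle and 100% = reference inhibitor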
NOD2-RIPK2 inh: inhibitors of human NOD2-RIPK2 interaction; O43353; CHO BLA complementation NOD2-RIPK2, CCF4 ratio; inhibition, % at 4.98 µM; 360,000 tested, 0.38% active; in the data active = inhibition above about 21%;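 also: 0% = vehicle only and 100% = reference blocker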
TLR9-MyD88 inh: inhibitors of human TLR9-MyD88 binding; Q9NR96+Q99836; CHO BLA complementation TLR9-MyD88, CCF4 FRET ratio; inhibition, % at 4.98 µM; 340,000 tested, 0.21% active; AID 504734;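 active = inhibition above the mean over all tested compounds plus 3 SD, cut at about 21% in these data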;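 also: 0% = DMSO only wells and 100% = clavulanate BLA inhibitor control wells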
* = called active by the depositor. In the library only some 1% were active in any assay of this set; here they are far more common.

Results for O=C(O)C1CCN(C(=O)c2ccccc2N2C(=O)[C@@H]3Cc4c([nH]c5ccccc45)C(c4cccc(Cl)c4)N3C2=O)CC1 (stereo partly specified) ?
NOD2-RIPK2 inh: -4; TLR9-MyD88 inh: -8

What do the screens show for `O=C(N/N=C/c1ccc2c(c1)OCO2)c1cc(-c2ccncc2)nc2ccccc12`?
MT stabilize HCS: 21*; b-catenin transl: 24; Hsp70 act: 0; TLR4-MyD88 BLA: -7; NOD2-RIPK2 inh: 3; TLR9-MyD88 inh: 8

Results for O=c1c2cc(F)ccc2sn1-c1ccccc1Cl ?
NOD2-RIPK2 inh: -5; TLR9-MyD88 inh: 0

What do the screens show for `N#Cc1cccc(C=C(C(=O)c2ccccc2)c2ccccc2)c1`?
NOD2-RIPK2 inh: 3

How did CC(=O)OCCn1c(C)[n+](CCOC(C)=O)c2cc(Cl)c(Cl)cc21 do in these assays?
MT stabilize HCS: 1; b-catenin transl: 0; Hsp70 act: 0; TLR4-MyD88 BLA: -4; NOD2-RIPK2 inh: -8; TLR9-MyD88 inh: 3

Results for COC(=O)CSc1nnc([C@H](Cc2ccccc2)NC(=O)OC(C)(C)C)o1 ?
MT stabilize HCS: 2; b-catenin transl: -1; Hsp70 act: -1; TLR4-MyD88 BLA: -1; NOD2-RIPK2 inh: -10; TLR9-MyD88 inh: -8

Results for Cc1cccc(OCCOC(=O)CN2C(=O)NC3(CCCC3)C2=O)c1 ?
NOD2-RIPK2 inh: -10; TLR9-MyD88 inh: -11

What do the screens show for `COc1ccc(NC(=O)/C=C/c2cc(Br)ccc2OC)cc1`?
MT stabilize HCS: 2; b-catenin transl: 0; Hsp70 act: 0; TLR4-MyD88 BLA: -9; NOD2-RIPK2 inh: -7; TLR9-MyD88 inh: 2

How did O=C(NCCc1ccc(Cl)cc1)c1cc(S(=O)(=O)N2CCCCC2)c[nH]1 do in these assays?
NOD2-RIPK2 inh: -15; TLR9-MyD88 inh: 2

How did CCc1cc(=O)oc2cc3occ(-c4ccc(OC)c(F)c4)c3cc12 do in these assays?
MT stabilize HCS: 10; b-catenin transl: 66*; Hsp70 act: -1; TLR4-MyD88 BLA: 6; NOD2-RIPK2 inh: -5; TLR9-MyD88 inh: 3

What do the screens show for `CC(=O)N1CCOc2ccc(S(=O)(=O)N3CCC(C(=O)NCc4ccc(Cl)cc4)CC3)cc21`?
NOD2-RIPK2 inh: -4; TLR9-MyD88 inh: 2

How did CC1CCCC(C)N1C(=O)COC(=O)C1CCN(S(=O)(=O)c2ccc3c(c2)OCCO3)CC1 (stereo unspecified) do in these assays?
NOD2-RIPK2 inh: 2; TLR9-MyD88 inh: -1

How did C(=C\c1ccco1)/c1nc2ccccc2[nH]1 do in these assays?
MT stabilize HCS: 6; b-catenin transl: -2; Hsp70 act: 0; TLR4-MyD88 BLA: 8; NOD2-RIPK2 inh: -4; TLR9-MyD88 inh: 1

Results for COc1cc2c(cc1OC)CN(C(=O)/C=C/c1cccs1)CC2 ?
b-catenin transl: 120*; NOD2-RIPK2 inh: 0; TLR9-MyD88 inh: 5

Results for CC1(C)Cc2c(sc3ncnc(NNC(=S)NCc4ccccc4)c23)CO1 ?
MT stabilize HCS: 29*; b-catenin transl: 0; Hsp70 act: 0; TLR4-MyD88 BLA: 2; NOD2-RIPK2 inh: 13; TLR9-MyD88 inh: -6

Results for CCCCNC(=S)NNc1c(Cl)cc(Cl)cc1Cl ?
MT stabilize HCS: 3; b-catenin transl: -1; Hsp70 act: 0; TLR4-MyD88 BLA: -2; NOD2-RIPK2 inh: -13; TLR9-MyD88 inh: 7

Results for CCn1c(SCC(=O)N/N=C/c2ccc(C)s2)nc2ccccc21 ?
MT stabilize HCS: 20*; b-catenin transl: 46; Hsp70 act: 0; TLR4-MyD88 BLA: 1; NOD2-RIPK2 inh: -1; TLR9-MyD88 inh: 10

How did CCCC(=O)N1N=C(c2ccccc2)CC1c1cn(C)c2ccccc12 (stereo unspecified) do in these assays?
MT stabilize HCS: 1; b-catenin transl: 6; Hsp70 act: -1; TLR4-MyD88 BLA: -5; NOD2-RIPK2 inh: -7; TLR9-MyD88 inh: 8

Results for C#CCn1cc(/C=N/NC(=O)c2cc3ccccc3o2)c2ccccc21 ?
MT stabilize HCS: 27*; b-catenin transl: 2; Hsp70 act: 0; TLR4-MyD88 BLA: 13; NOD2-RIPK2 inh: -3; TLR9-MyD88 inh: -1

Results for CCOC(=O)N/N=C/c1ccc(N(CC)CC)cc1O ?
MT stabilize HCS: 16*; b-catenin transl: 32; Hsp70 act: 0; TLR4-MyD88 BLA: 0; NOD2-RIPK2 inh: 0; TLR9-MyD88 inh: 5

What do the screens show for `NC(N)=N/N=C/c1ccc(OS(=O)(=O)c2ccccc2)cc1`?
MT stabilize HCS: 9.2*; b-catenin transl: 24; Hsp70 act: 0; TLR4-MyD88 BLA: 6; NOD2-RIPK2 inh: -5; TLR9-MyD88 inh: 4

How did C#CCOCCOCCOCCNc1nc(N2CCN(C(=O)CCCCCCCCCCNC(=O)[C@@H](CCSC)n3cc(CCO)nn3)CC2)nc(N2CCN(C(=O)CCCCCCCCCCNC(=O)[C@H]([C@@H](C)CC)n3cc(CCCCN=C(N)N)nn3)CC2)n1 do in these assays?
NOD2-RIPK2 inh: 30*; TLR9-MyD88 inh: 1

Results for CC(C)(C)c1cc(NC(=O)C2(C)CCN2C(=O)C2(c3ccccc3)CCCC2)no1 (stereo unspecified) ?
NOD2-RIPK2 inh: 1

Results for COc1ccc(/C=N/NC(=O)c2[nH]c3ccc(Br)cc3c2-c2ccccc2)cc1 ?
MT stabilize HCS: 14*; b-catenin transl: 42; Hsp70 act: 0; TLR4-MyD88 BLA: 1; NOD2-RIPK2 inh: 11; TLR9-MyD88 inh: 7

Results for COc1cc2c(cc1OC)CN(C(=O)c1cc3ccccc3oc1=O)CC2 ?
MT stabilize HCS: 19*; b-catenin transl: 1; Hsp70 act: 0; TLR4-MyD88 BLA: 0; NOD2-RIPK2 inh: -10; TLR9-MyD88 inh: -1

Results for O=C(CN(Cc1ccc(Br)cc1)S(=O)(=O)c1ccccc1)NCc1cccnc1 ?
NOD2-RIPK2 inh: 4; TLR9-MyD88 inh: -5

What do the screens show for `COC(=O)c1nnn(-c2nonc2N)c1CN1CCc2ccccc21`?
MT stabilize HCS: 36*; b-catenin transl: 0; Hsp70 act: -1; TLR4-MyD88 BLA: -10; NOD2-RIPK2 inh: 0; TLR9-MyD88 inh: 13

Results for COC(=O)C[C@H]1C=C[C@@H](C(C(=O)OC)C(=O)OC)CN1C(C)=O ?
NOD2-RIPK2 inh: -10; TLR9-MyD88 inh: -1

What do the screens show for `O=S(Cc1ccccc1)CC(O)(c1ccc(Cl)cc1)c1ccc(Cl)cc1` (stereo unspecified)?
MT stabilize HCS: 3; b-catenin transl: 1; Hsp70 act: 0; TLR4-MyD88 BLA: -9; NOD2-RIPK2 inh: -5; TLR9-MyD88 inh: -7

What do the screens show for `C=CCn1c(SCc2c(C)noc2C)nc2ccccc2c1=O`?
MT stabilize HCS: 27*; Hsp70 act: 0; TLR4-MyD88 BLA: 7; NOD2-RIPK2 inh: 9; TLR9-MyD88 inh: 6

What do the screens show for `O=C(c1cc(F)c(F)cc1Cl)N1CCN(S(=O)(=O)c2cccs2)CC1`?
NOD2-RIPK2 inh: 5; TLR9-MyD88 inh: 4

What do the screens show for `CCN(CC)c1ccc(C(=O)n2cnc3ccccc32)cc1`?
MT stabilize HCS: 22*; b-catenin transl: 6; Hsp70 act: 0; TLR4-MyD88 BLA: 12; NOD2-RIPK2 inh: 1; TLR9-MyD88 inh: 0

Assay outcomes from PubChem.
